Bioassay records as filed in PubChem BioAssay.
PKD1 inh = blocks activity of human protein kinase D1; Q15139; PKD1 kinase fluorescence polarization assay; 200,000 tested, 0.056% active; inhibition, % (no concentration beside the values)
GSH fluor = GSH bead compound fluorescence profile. GSH beads flow cytometry, compound fluorescence 488/530 nm; hits give high values. fluorescence (KMESF) at 10 µM. 190,000 tested, 0.25% active. AID 1776; in the data active = fluorescence above about 89;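 note: glutathione beads carrying GST-tagged Bcl family fusion proteins plus one bare bead set; values are compound well signal with DMSO vehicle wells as background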
ABCB1 inh = inhibitors of human ABCB1 transporter, ABCG2 counter-screen; P08183; CCRF-Adr cells, JC-1 efflux, flow cytometry; inhibition, % at 6.6 µM; 190,000 tested, 0.067% active; AID 1326; in the data active = inhibition above about 40%;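 note: 0% = vehicle and 100% = reference inhibitor; higher value means more JC-1 retained so stronger ABCB1 efflux block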
Lmaj promast = inhibitors of Leishmania major promastigote growth; 200,000 tested, 9% active; AID 1063; inhibition, % at 10 µM; Leishmania major promastigotes, resazurin fluorescence viability;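 note: promastigotes grown with compound for 44 hours at 28 °C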
Avidin fluor = compound fluoresces at 488/530 nm on avidin beads | compound fluorescence 488/530 nm, flow cytometry; hits give high values | fluorescence (KMESF) at 10 µM | 220,000 tested, 0.38% active; in the data active = fluorescence above about 47
ABCG2 block = inhibitors of human ABCG2 transporter, ABCB1 counter-screen. AID 1325. 190,000 tested, 0.1% active. inhibition, % at 6.6 µM. Q9UNQ0. IgMXP3 cells, JC-1 efflux, flow cytometry;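 active = inhibition above 80%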;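 note: 0% = DMSO and 100% = nicardipine control wells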
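Measure – % inhibition of efflux relative to nicardipine and DMSO · Test system – ABCG2 IgMXP3 and barcoded ABCB1 CCRF-Adr cell mix · Control set – nicardipine as high control, DMSO as low control · Compound – one concentration, 6.6 µM final · Signal – flow cytometry of retained JC-1 fluorescence · Timing – 10 min exposure at 25 °C with rotation, no wash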
Active calls of the source: *; nt = not tested or not shown. The entries come from a sample that favours hits as a whole. Cut-off read from the data, not from the text of the source, unless noted: active = inhibition above about 50%; inactive = the rest.

SMILES	PKD1 inh	GSH fluor	ABCB1 inh	Lmaj promast	Avidin fluor	ABCG2 block
O=c1[nH]c(SCc2ccccc2Cl)nc2c1CCC2	-1	36	0	29	10	5
CC(C1CC1)N(Cc1ccccc1)C(=S)Nc1cccc(C(F)(F)F)c1 (centres undefined)	-11	4	0	88*	9	5
CC(NC(=O)COC(=O)/C(=C/c1cccs1)c1cccs1)c1ccccc1 (centres undefined)	-3	7	0	2	1	1
O=C(O)c1ccc2c(c1)SC1=NS(=O)(=O)CCN12	nt	nt	nt	nt	6	nt
COc1ccc(C(=O)C2CCCN(Cc3ccc(C#CCCO)cc3)C2)cc1F (centres undefined)	-3	9	0	50*	9	0
Cc1ccc(OCCN2CCCCCC2)c(C)c1	-12	23	0	96*	7	-4
Cc1c(Cl)cccc1N=Cc1ccc([N+](=O)[O-])s1	6	20	0	101*	36	1
CCOc1ccccc1OCC(=O)Nc1nnc(C)s1	-9	30	0	-2	117*	3
COc1ccc(CN2CCN(c3ccc(F)cc3)CC2)c(OC)c1OC	0	8	1	-3	67*	2
O=S(=O)(NCC(c1cccnc1)N1CCN(c2ccccc2F)CC1)c1cccs1 (centres undefined)	4	24	4	78*	6	4
CCNc1nc(NCC)nc(SCCOC(=O)c2ccccc2)n1	-7	28	0	55*	7	13
O=C(CNCCC1=CCCCC1)Nc1ccc(N2CCCCCC2)cc1	-4	22	1	85*	13	5
O=[N+]([O-])c1ccc(-c2cn3c(n2)CCC3)cc1	nt	nt	nt	nt	8	nt
NS(=O)(=O)c1ccc(CNC(=S)Nc2ccc(Cl)c(Cl)c2)cc1	-4	9	2	17	3	4
CSc1nc(N)nc(SCC(=O)Nc2cccc(F)c2)c1C#N	3	19	0	9	5	1
O=C(Nc1ccc(F)c(Cl)c1)N1CCCC1	9	18	2	99*	8	6
CCOc1ccc2nc(C)cc(Nc3ccc(N4CCOCC4)cc3)c2c1	-3	22	-2	64*	7	21
OCC1(Cc2cccc(Cl)c2)CCCN(Cc2sc(N3CCCC3)nc2Cl)C1 (centres undefined)	-5	54	1	14	9	1
CCC(C)NC(=O)c1cc2cc3ccc(OC)cc3nc2s1 (centres undefined)	3	22	1	11	30	14
Cn1c(=O)oc2cc(S(=O)(=O)N3CCN(c4ccc(F)cc4)CC3)ccc21	-11	32	4	60*	17	5
Cc1cc(N2C(=O)CCC2=O)ccc1NC(=O)c1cccs1	0	12	-7	0	9	-6
O=C(O)Cc1cn(Cc2ccc(F)cc2)c2ccccc12	-3	7	0	-11	25	0
COC(=O)c1cc(C(=O)N2CCN(c3cccc(Cl)c3)CC2)cc([N+](=O)[O-])c1	-7	10	1	50*	10	3
CCC1CCCCN1CCCNC(=O)c1cn(CC)c2ccc(S(=O)(=O)N3CCc4ccccc4C3)cc2c1=O (centres undefined)	3	24	0	98*	8	-3
CCOC(=O)C1CCCN(C(=O)C(C)Oc2ccc(Cl)cc2Cl)C1 (centres undefined)	-9	38	1	-4	7	1
O=C(c1cc2ccccc2o1)N1CC=C(c2ccccc2)CC1	nt	nt	nt	nt	3	nt
Cc1ccc(C)c2[nH]c(=O)c(CN(CCN3CCCC3)C(=O)Nc3cccc(Cl)c3)cc12	3	17	3	100*	13	4
CCC(C)c1ccc(NC(=S)NC2CCN(Cc3ccccc3)CC2)cc1 (centres undefined)	6	18	0	87*	15	4
CC(C)(C)c1ccc(NC(=O)COc2ccc(-n3ccnc3)cc2)cc1	5	16	0	67*	36	0
O=C(c1ccc2c(c1)OCO2)C1CCCN(Cc2cc(F)ccc2-n2cccn2)C1 (centres undefined)	-1	9	1	40	12	4
